According to ChEMBL document CHEMBL4364301 (Eur J Med Chem, 2019):

Columns and labels:
Assay type in all cases: functional
CWR22R [1] = test: Antiproliferative activity against human 22Rv1 cells assessed as T/C value at 1 x 10^1 uM incubated for 96 hrs by propidium iodide based 2D monolayer assay
Procedure, shortened: (§1)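 Cells were kept in RPMI 1640 with 25 mM HEPES, 10% FCS and gentamicin at 37 °C under 5% CO2, and plated at 4,000-20,000 cells/well. After 24 h recovery, compound in medium or medium alone (control wells) was added at 10 half-log concentrations from 0.0032 to 100 µM, in triplicate, with at most 0.3% DMSO. After 96 h, wells were PBS-washed, stained with 7 µg/ml PI and 0.1% Triton X-100, and fluorescence read at 530/620 nm. IC50 came from a 4-parameter fit, geometric mean.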

CWR22R [2] = test: Antiproliferative activity against human 22Rv1 cells assessed as T/C value at 3.2 x 10^-2 uM incubated for 96 hrs by propidium iodide based 2D monolayer assay; procedure, shortened: as §1
CWR22R [3] = test: Antiproliferative activity against human 22Rv1 cells assessed as T/C value at 3.2 x 10^-1 uM incubated for 96 hrs by propidium iodide based 2D monolayer assay; procedure, shortened: as §1
VCaP [4] = test: Antiproliferative activity against human VCaP cells assessed as reduction in cell growth incubated for 96 hrs by propidium iodide based 2D monolayer assay
Procedure, shortened: (§2)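 VCaP cells in RPMI 1640 with 10% FCS at 37 °C, 5% CO2, seeded 4,000–20,000 cells/well and left 24 h before dosing. Compounds from DMSO stocks were diluted in half-log steps in medium, 10 concentrations 0.0032–100 μM, triplicate wells, max 0.3% DMSO. After 96 h, cells were washed, stained with 7 μg/ml propidium iodide plus 0.1% Triton X-100 for 1–2 h at room temperature, and fluorescence read at ex 530/em 620 nm.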

VCaP [5] = test: Antiproliferative activity against human VCaP cells assessed as T/C value at 3.2 x 10^-2 uM incubated for 96 hrs by propidium iodide based 2D monolayer assay; procedure, shortened: as §2
LNCaP [6] = test: Antiproliferative activity against human LNCAP cells assessed as T/C value at 1 x 10^-1 uM incubated for 96 hrs by propidium iodide based 2D monolayer assay; procedure, shortened: as §1
LNCaP [7] = test: Antiproliferative activity against human LNCAP cells assessed as T/C value at 3.2 x 10^-2 uM incubated for 96 hrs by propidium iodide based 2D monolayer assay; procedure, shortened: as §1
VCaP [8] = test: Antiproliferative activity against human VCaP cells assessed as T/C value at 1 x 10^-2 uM incubated for 96 hrs by propidium iodide based 2D monolayer assay; procedure, shortened: as §1
CWR22R [9] = test: Antiproliferative activity against human 22Rv1 cells assessed as T/C value at 1 x 10^-1 uM incubated for 96 hrs by propidium iodide based 2D monolayer assay; procedure, shortened: as §1
CWR22R [10] = test: Antiproliferative activity against human 22Rv1 cells assessed as T/C value at 1 x 10^-2 uM incubated for 96 hrs by propidium iodide based 2D monolayer assay; procedure, shortened: as §1
DU-145 [11] = test: Antiproliferative activity against human DU145 cells assessed as T/C value at 1 uM incubated for 96 hrs by propidium iodide based 2D monolayer assay
Procedure, shortened: as §1, with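 “After” for “Cells were kept in RPMI 1640 with 25 mM HEPES, 10% FCS and gentamicin at 37 °C under 5% CO2, and plated at 4,000-20,000 cells/well. After”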

DU-145 [12] = test: Antiproliferative activity against human DU145 cells assessed as T/C value at 3.2 x 10^-1 uM incubated for 96 hrs by propidium iodide based 2D monolayer assay
Procedure, shortened: as §1, with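 “After” for “Cells were kept in RPMI 1640 with 25 mM HEPES, 10% FCS and gentamicin at 37 °C under 5% CO2, and plated at 4,000-20,000 cells/well. After”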

LNCaP [13] = test: Antiproliferative activity against human LNCAP cells assessed as T/C value at 3.2 uM incubated for 96 hrs by propidium iodide based 2D monolayer assay; procedure, shortened: as §1
CWR22R [14] = test: Antiproliferative activity against human 22Rv1 cells assessed as T/C value at 1 uM incubated for 96 hrs by propidium iodide based 2D monolayer assay; procedure, shortened: as §1
DU-145 [15] = test: Antiproliferative activity against human DU145 cells assessed as T/C value at 1 x 10^-2 uM incubated for 96 hrs by propidium iodide based 2D monolayer assay
Procedure, shortened: as §1, with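 “After” for “Cells were kept in RPMI 1640 with 25 mM HEPES, 10% FCS and gentamicin at 37 °C under 5% CO2, and plated at 4,000-20,000 cells/well. After”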

DU-145 [16] = test: Antiproliferative activity against human DU145 cells assessed as T/C value at 1 x 10^2 uM incubated for 96 hrs by propidium iodide based 2D monolayer assay; procedure, shortened: as §1
VCaP [17] = test: Antiproliferative activity against human VCaP cells assessed as T/C value at 3.2 x 10^1 uM incubated for 96 hrs by propidium iodide based 2D monolayer assay; procedure, shortened: as §2
VCaP [18] = test: Antiproliferative activity against human VCaP cells assessed as T/C value at 3.2 x 10^-3 uM incubated for 96 hrs by propidium iodide based 2D monolayer assay; procedure, shortened: as §2
VCaP [19] = test: Antiproliferative activity against human VCaP cells assessed as T/C value at 1 uM incubated for 96 hrs by propidium iodide based 2D monolayer assay; procedure, shortened: as §1
DU-145 [20] = test: Antiproliferative activity against human DU145 cells assessed as reduction in cell growth incubated for 96 hrs by propidium iodide based 2D monolayer assay; conditions: DU-145, 96 h
Procedure, shortened: as §1, with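 “After” for “Cells were kept in RPMI 1640 with 25 mM HEPES, 10% FCS and gentamicin at 37 °C under 5% CO2, and plated at 4,000-20,000 cells/well. After”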

CWR22R [21] = test: Antiproliferative activity against human 22Rv1 cells assessed as T/C value at 3.2 x 10^1 uM incubated for 96 hrs by propidium iodide based 2D monolayer assay; procedure, shortened: as §1
LNCaP [22] = test: Antiproliferative activity against human LNCAP cells assessed as T/C value at 3.2 x 10^-3 uM incubated for 96 hrs by propidium iodide based 2D monolayer assay; procedure, shortened: as §1
LNCaP [23] = test: Antiproliferative activity against human LNCAP cells assessed as T/C value at 1 x 10^2 uM incubated for 96 hrs by propidium iodide based 2D monolayer assay; procedure, shortened: as §1
LNCaP [24] = test: Antiproliferative activity against human LNCAP cells assessed as T/C value at 1 uM incubated for 96 hrs by propidium iodide based 2D monolayer assay; procedure, shortened: as §1
DU-145 [25] = test: Antiproliferative activity against human DU145 cells assessed as T/C value at 1 x 10^-1 uM incubated for 96 hrs by propidium iodide based 2D monolayer assay
Procedure, shortened: as §1, with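 “After” for “Cells were kept in RPMI 1640 with 25 mM HEPES, 10% FCS and gentamicin at 37 °C under 5% CO2, and plated at 4,000-20,000 cells/well. After”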

LNCaP [26] = test: Antiproliferative activity against human LNCAP cells assessed as reduction in cell growth incubated for 96 hrs by propidium iodide based 2D monolayer assay
Procedure, shortened: as §1, with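 “After” for “Cells were kept in RPMI 1640 with 25 mM HEPES, 10% FCS and gentamicin at 37 °C under 5% CO2, and plated at 4,000-20,000 cells/well. After”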

DU-145 [27] = test: Antiproliferative activity against human DU145 cells assessed as T/C value at 3.2 x 10^-3 uM incubated for 96 hrs by propidium iodide based 2D monolayer assay
Procedure, shortened: as §1, with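 “After” for “Cells were kept in RPMI 1640 with 25 mM HEPES, 10% FCS and gentamicin at 37 °C under 5% CO2, and plated at 4,000-20,000 cells/well. After”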

VCaP [28] = test: Antiproliferative activity against human VCaP cells assessed as T/C value at 3.2 x 10^-1 uM incubated for 96 hrs by propidium iodide based 2D monolayer assay; procedure, shortened: as §2
CWR22R [29] = test: Antiproliferative activity against human 22Rv1 cells assessed as T/C value at 3.2 x 10^-3 uM incubated for 96 hrs by propidium iodide based 2D monolayer assay; procedure, shortened: as §1
VCaP [30] = test: Antiproliferative activity against human VCaP cells assessed as T/C value at 1 x 10^1 uM incubated for 96 hrs by propidium iodide based 2D monolayer assay; procedure, shortened: as §1
VCaP [31] = test: Antiproliferative activity against human VCaP cells assessed as T/C value at 1 x 10^-1 uM incubated for 96 hrs by propidium iodide based 2D monolayer assay; procedure, shortened: as §1
VCaP [32] = test: Antiproliferative activity against human VCaP cells assessed as T/C value at 1 x 10^2 uM incubated for 96 hrs by propidium iodide based 2D monolayer assay; procedure, shortened: as §1

Row | SMILES | T/C (CWR22R [1]) | T/C (CWR22R [2]) | T/C (CWR22R [3]) | IC50 (VCaP [4]) | IC70 (VCaP [4]) | T/C (VCaP [5]) | T/C (LNCaP [6]) | T/C (LNCaP [7]) | T/C (VCaP [8]) | T/C (CWR22R [9]) | T/C (CWR22R [10]) | T/C (DU-145 [11]) | T/C (DU-145 [12]) | T/C (LNCaP [13]) | T/C (CWR22R [14]) | T/C (DU-145 [15]) | T/C (DU-145 [16]) | T/C (VCaP [17]) | T/C (VCaP [18]) | T/C (VCaP [19]) | further results
1 | CC(O)(COc1ccc(S(F)(F)(F)(F)F)cc1)C(=O)Nc1cc(C(F)(F)F)cc(C(F)(F)F)c1 (racemic) | 13% | 105% | 110% | 2.4 µM | 3.22 µM | 96% | 100% | 99% | 102% | 106% | 106% | 117% | 115% | 15% | 109% | 104% | 1% | 4% | 105% | 98% | IC50 (DU-145 [20]): 6.5 µM; IC70 (DU-145 [20]): 7.99 µM; T/C (CWR22R [21]): 7%; T/C (LNCaP [22]): 92%; T/C (LNCaP [23]): 1%; T/C (LNCaP [24]): 89%; T/C (DU-145 [25]): 109%; IC50 (LNCaP [26]): 1.9 µM; IC70 (LNCaP [26]): 2.45 µM; T/C (DU-145 [27]): 103%; T/C (VCaP [28]): 91%; T/C (CWR22R [29]): 102%; T/C (VCaP [30]): 21%; T/C (VCaP [31]): 107%; T/C (VCaP [32]): 6%
2 | CC(O)(COc1cc(C(F)(F)F)cc(C(F)(F)F)c1)C(=O)Nc1cccc(S(F)(F)(F)(F)F)c1 (racemic) | 13% | 110% | 105% | 2.8 µM | 3.24 µM | 87% | 76% | 74% | 87% | 106% | 105% | 123% | 116% | 17% | 102% | 104% | 0% | 4% | 97% | 94% | IC50 (DU-145 [20]): 9.3 µM; IC70 (DU-145 [20]): 9.59 µM; T/C (CWR22R [21]): 4%; T/C (LNCaP [22]): 89%; T/C (LNCaP [23]): 2%; T/C (LNCaP [24]): 101%; T/C (DU-145 [25]): 114%; IC50 (LNCaP [26]): 2.8 µM; IC70 (LNCaP [26]): 3 µM; T/C (DU-145 [27]): 107%; T/C (VCaP [28]): 91%; T/C (CWR22R [29]): 104%; T/C (VCaP [30]): 37%; T/C (VCaP [31]): 78%; T/C (VCaP [32]): 7%
3 | CC(O)(COc1cc(C(F)(F)F)cc(C(F)(F)F)c1)C(=O)Nc1ccc(S(F)(F)(F)(F)F)cc1 (racemic) | 16% | 99% | 109% | 2.6 µM | 4.53 µM | 95% | 99% | 100% | 95% | 104% | 99% | 118% | 113% | 26% | 108% | 103% | 1% | 6% | 101% | 88% | IC50 (DU-145 [20]): 8.6 µM; IC70 (DU-145 [20]): 9.21 µM; T/C (CWR22R [21]): 8%; T/C (LNCaP [22]): 90%; T/C (LNCaP [23]): 3%; T/C (LNCaP [24]): 90%; T/C (DU-145 [25]): 109%; IC50 (LNCaP [26]): 2.3 µM; IC70 (LNCaP [26]): 2.97 µM; T/C (DU-145 [27]): 102%; T/C (VCaP [28]): 87%; T/C (CWR22R [29]): 106%; T/C (VCaP [30]): 23%; T/C (VCaP [31]): 99%; T/C (VCaP [32]): 5%
